High-throughput results (PubChem BioAssay)
CHOP inh: blocks CHOP induction under ER stress; CHO-K1 CHOP-promoter luciferase, tunicamycin-induced, 15-18 h; inhibition, % at 10 µM; 220,000 compounds, 3.8% hits; AID 2732;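 active = compounds that reduced the stress-induced luciferase reporter signal by more than about 70% of percent inhibition, limit read from the data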;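 note: 0% = tunicamycin plus vehicle and 100% = wells without tunicamycin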
CHOP UPR activ: apoptotic UPR (CHOP) activation. AID 449763. 330,000 compounds, 0.34% hits. CHO-CHOP luciferase reporter, luminescence; percent of tunicamycin response over DMSO baseline. activation, % at 10 µM;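 active = at 10 µM dose, activation of 40% or more, normalized to positive control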;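 note: 100% = tunicamycin at 10 µg/mL and 0% = DMSO alone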
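Dosing – one dose, 10 µM in 0.5% DMSO · System – CHO-CHOP cells, stable luciferase reporter of PERK-eIF2a-CHOP signalling · Input – 500 cells/well · Control set – tunicamycin 10 µg/mL final as positive, DMSO-only wells as negative · Timing – 6 h compound treatment, 37 °C · Measure – % activation vs tunicamycin · Technique – luminescence read with Steady-Glo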
Jurkat NFkB inh: lowers PMA/ionomycin-induced NF-kB signal in Jurkat cells; 330,000 compounds, 0.53% hits; PMA/ionomycin-induced NF-kB luciferase reporter, luminescence; inhibition, % at 4 µM; in the data active = inhibition above about 50%
697 NFkB inh: lowers PMA/ionomycin-induced NF-kB signal in 697 B cells; 697 B-cell NF-kB luciferase reporter, 16 h; inhibition, % at 4 µM; 330,000 compounds, 0.33% hits; AID 435022; in the data active = inhibition above about 35%
UPR XBP1 act: adaptive UPR (XBP1) activation. CHO-XBP1 luciferase reporter, IRE1-XBP1 UPR activation, luminescence; percent of tunicamycin response, DMSO as zero. activation, % at 20 µM. 330,000 compounds, 0.33% hits. AID 463104;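 active = versus positive control, 20 µM dose yields 30% or more activation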;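 note: 100% = tunicamycin at 10 µg/mL and 0% = DMSO only wells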
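incubation = overnight seeding at 37 °C, 6 h compound treatment at 37 °C | assay system = CHO-XBP1 cells stably carrying IRE1-XBP1-driven luciferase reporter | input = 1000 cells per well | detection = luciferase luminescence | dosing = single point, 20 µM final compound, 1% DMSO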
CHOP inh conf: confirmation of CHOP induction inhibitors; 2,100 compounds, 45% hits; CHO-CHOP promoter luciferase reporter, tunicamycin-induced, luminescence; shares compounds with CHOP inh; inhibition, % at 10 µM;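 active = mean of three repeat readings of reporter signal inhibition above a set limit, cut at about 70% in these data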;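 note: 0% = tunicamycin plus vehicle and 100% = wells lacking tunicamycin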
* marks the source's active call; other numbers are inactive results. The sample as a whole holds a higher share of hits than the screen did.

How did O=S(=O)(c1ccccc1)N(CC1CO1)c1cc(Cl)ccc1Cl (configuration not stated) do in these assays?
CHOP UPR activ: -1.7; Jurkat NFkB inh: -9.0; 697 NFkB inh: -3.0; UPR XBP1 act: 1.0

What do the screens show for `Cc1[nH]n(-c2ccccc2)c(=O)c1N=Nc1ccccc1O`?
CHOP inh: 105.2*; CHOP UPR activ: 2.8; Jurkat NFkB inh: 27.4; 697 NFkB inh: -20.2; UPR XBP1 act: -0.8; CHOP inh conf: 18.8

Results for Cc1ccc(CSc2nnc(SCC(=O)N/N=C/C=C/c3ccco3)s2)cc1 ?
CHOP inh: 41.2; CHOP UPR activ: 2.8; Jurkat NFkB inh: -1.7; 697 NFkB inh: 31.3; UPR XBP1 act: -0.9

How did O=C(c1ccc(Cl)cc1)N1CCC(O)(CSc2ccc(Cl)cc2Cl)CC1 do in these assays?
CHOP inh: 108.7*; CHOP UPR activ: -0.5; Jurkat NFkB inh: 5.4; 697 NFkB inh: -0.4; UPR XBP1 act: -1.7; CHOP inh conf: 87.0*

How did CCN(CC(=O)NC1CCS(=O)(=O)C1)S(=O)(=O)c1cc(C)ccc1C (configuration not stated) do in these assays?
CHOP UPR activ: 0.0; Jurkat NFkB inh: 9.4; 697 NFkB inh: 15.1; UPR XBP1 act: 4.1

What do the screens show for `CCOc1cc(/C=N/NC(N)=O)cc(Br)c1OCc1ccccc1`?
CHOP UPR activ: -0.2; Jurkat NFkB inh: 5.8; 697 NFkB inh: 0.4; UPR XBP1 act: -0.5

How did Oc1ccc(Cl)cc1CNc1ccc(Br)cn1 do in these assays?
CHOP UPR activ: 5.9; Jurkat NFkB inh: -57.9; 697 NFkB inh: -56.7; UPR XBP1 act: 8.9

What do the screens show for `O=c1[nH]c(NCCO)nc2c1C1(CCCCC1)Cc1ccccc1-2`?
CHOP inh: 98.6*; CHOP UPR activ: -2.4; Jurkat NFkB inh: -1.4; 697 NFkB inh: -0.1; UPR XBP1 act: -2.0; CHOP inh conf: 13.1

What do the screens show for `CCOc1ccc(-c2nc(N)ncc2Oc2ccccc2Br)c(O)c1`?
CHOP inh: 106.1*; CHOP UPR activ: -3.6; Jurkat NFkB inh: 1.9; 697 NFkB inh: 22.0; UPR XBP1 act: -0.8; CHOP inh conf: 47.3

Results for CCCOC(=O)c1ccc(Oc2cn[nH]c2-c2ccc(OC)cc2O)cc1 ?
CHOP inh: 106.4*; CHOP UPR activ: -2.7; Jurkat NFkB inh: 16.1; 697 NFkB inh: -38.1; UPR XBP1 act: -5.6; CHOP inh conf: 115.8*

Results for CN(CCO)c1ccc(-c2n[nH]c(=O)c3ccccc23)cc1[N+](=O)[O-] ?
CHOP UPR activ: -1.5; Jurkat NFkB inh: -2.2; 697 NFkB inh: 7.1; UPR XBP1 act: -4.5

How did O=[N+]([O-])c1cc2c(cc1/C=N\NS(=O)(=O)c1ccccc1)OCO2 do in these assays?
CHOP inh: 41.8; CHOP UPR activ: 2.7; Jurkat NFkB inh: 12.9; 697 NFkB inh: 6.5; UPR XBP1 act: -1.8

What do the screens show for `O=C(CC(=O)c1ccccc1O)c1cccc(F)c1`?
CHOP UPR activ: 31.0; Jurkat NFkB inh: -12.9; 697 NFkB inh: -78.5; UPR XBP1 act: 3.0; CHOP inh conf: 55.6

What do the screens show for `CN=C1SC(CC(=O)Nc2ccccc2F)C(=O)N1C` (configuration not stated)?
CHOP inh: 10.0; CHOP UPR activ: -1.2; Jurkat NFkB inh: 2.4; 697 NFkB inh: 10.0; UPR XBP1 act: 0.4

What do the screens show for `COc1cc(CNCc2ccccn2)ccc1OCc1ccc(Cl)cc1Cl`?
CHOP inh: 98.1*; CHOP UPR activ: -3.0; Jurkat NFkB inh: -13.3; 697 NFkB inh: -55.5; UPR XBP1 act: -2.3; CHOP inh conf: 106.1*

Results for COc1ccccc1CN1CCC(n2nccc2NC(=O)CCCc2ccccc2)CC1 ?
CHOP UPR activ: 1.4; Jurkat NFkB inh: 4.5; 697 NFkB inh: 16.6; UPR XBP1 act: 3.1

How did O=c1cc(-c2c(F)c(F)c(F)c(F)c2F)oc2c(F)c(F)c(F)c(F)c12 do in these assays?
CHOP inh: 108.6*; CHOP UPR activ: -9.5; Jurkat NFkB inh: 14.5; 697 NFkB inh: -22.8; UPR XBP1 act: -5.0; CHOP inh conf: 124.0*

How did CCC(c1nnc(SCC(=O)Nc2cc(S(C)(=O)=O)ccc2Cl)n1Cc1ccccc1)N(C)C (configuration not stated) do in these assays?
CHOP UPR activ: 1.1; Jurkat NFkB inh: -6.6; 697 NFkB inh: 9.7; UPR XBP1 act: -0.7

How did COC(=O)c1ccc(C2C(C(=O)c3ccco3)=C(O)C(=O)N2CC2CCCO2)cc1 (configuration not stated) do in these assays?
CHOP UPR activ: -0.8; Jurkat NFkB inh: 5.6; 697 NFkB inh: 9.7; UPR XBP1 act: 6.2

What do the screens show for `CC1=C(C(=O)Nc2ccc(C)cc2C)C(c2cccc(Cl)c2)n2nc(C(=O)OC(C)C)nc2N1` (configuration not stated)?
CHOP inh: 105.7*; CHOP UPR activ: 1.3; Jurkat NFkB inh: -7.7; 697 NFkB inh: 7.9; UPR XBP1 act: -4.0; CHOP inh conf: 117.5*

Results for O=C(c1cnn(C(=O)c2cccc(S(=O)(=O)N3CCOCC3)c2)c1)c1ccccc1O ?
CHOP inh: 25.6; CHOP UPR activ: -0.4; Jurkat NFkB inh: -1.6; 697 NFkB inh: 19.3; UPR XBP1 act: -4.2

Results for CCN1/C(=C/c2ccc3cc(C)ccc3[n+]2C)Sc2ccc3sccc3c21 ?
CHOP inh: 109.3*; CHOP inh conf: 102.4*

Results for O=C(CNC1CCCCCC1)Nc1ccccc1N1CCCCC1 ?
CHOP inh: 97.6*; CHOP UPR activ: -0.1; Jurkat NFkB inh: 1.0; 697 NFkB inh: -31.5; UPR XBP1 act: 0.0; CHOP inh conf: 93.9*

Results for Cc1cc(Cl)ccc1OCC(=O)N[C@@H](Cc1ccccc1)c1nc2ccccc2[nH]1 ?
CHOP inh: 107.8*; CHOP UPR activ: -1.3; Jurkat NFkB inh: -20.7; 697 NFkB inh: 1.2; UPR XBP1 act: 8.0; CHOP inh conf: 114.9*

Results for COc1ccccc1/C=N/NC(=O)c1cccc(OC(F)(F)C(F)F)c1 ?
CHOP inh: -9.4; CHOP UPR activ: 6.0; Jurkat NFkB inh: -7.8; 697 NFkB inh: -6.9; UPR XBP1 act: 1.2

What do the screens show for `COc1cc(/C=N/N=C(\N)c2nonc2N)cc(OC)c1O`?
CHOP inh: -15.8; CHOP UPR activ: 4.0; Jurkat NFkB inh: -4.6; 697 NFkB inh: 11.2; UPR XBP1 act: 1.6

How did CC(C)(C)c1ccc(OCCC(=O)OCC(=O)N2c3ccccc3NC(=O)C2(C)C)cc1 do in these assays?
CHOP UPR activ: 0.6; Jurkat NFkB inh: 2.0; 697 NFkB inh: 14.4; UPR XBP1 act: 0.2

Results for CC(C)C(=O)c1cn(CC(=O)NCC2CCCO2)c2ccccc12 (configuration not stated) ?
CHOP inh: 7.8; CHOP UPR activ: 1.0; Jurkat NFkB inh: 15.1; 697 NFkB inh: -1.7; UPR XBP1 act: -1.5

Results for CCn1cc(CN2CCc3c([nH]c4ccccc34)C2c2cccc(OC)c2)c(C)n1 (configuration not stated) ?
CHOP inh: -9.9; CHOP UPR activ: 0.9; Jurkat NFkB inh: 3.3; 697 NFkB inh: 10.1; UPR XBP1 act: -2.8
